The record followed here is article PMC8324087 (Angewandte Chemie (International ed. in English), 2021).

For data set [1], the target named is T1, FGFR2 (Homo sapiens, UniProt P21802). In words: Immunoblot analysis of FGFR2 degradation in KATO III cells. Type of data set: cell-based. In a few lines:
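FGFR2-amplified KATO III cells exposed to test compound at 1 µM for 24h, across a concentration series for 6h, over a time course, or for 4h beside a negative-control analogue. For rescue, cells were pretreated 2h with BGJ398, a VHL ligand, bortezomib or MLN4924, then given test compound for 4h. Full-length FGFR2 was detected by immunoblot.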
Target sequence in this assay (P21802 430-767 limits assumed): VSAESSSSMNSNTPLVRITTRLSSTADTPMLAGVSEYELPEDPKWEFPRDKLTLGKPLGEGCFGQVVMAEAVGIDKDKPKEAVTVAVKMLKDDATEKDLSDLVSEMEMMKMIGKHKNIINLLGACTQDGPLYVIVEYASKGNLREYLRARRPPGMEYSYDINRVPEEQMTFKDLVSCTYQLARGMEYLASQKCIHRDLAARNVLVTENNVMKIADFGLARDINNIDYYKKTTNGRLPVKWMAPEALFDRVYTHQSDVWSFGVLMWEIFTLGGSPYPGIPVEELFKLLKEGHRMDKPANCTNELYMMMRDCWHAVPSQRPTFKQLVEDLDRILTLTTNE

Data set [2] has as its target T1, FGFR2. In words: Z'-LYTE kinase assay. Type of data set: biochemical.
Target sequence in this assay (P21802 22-821): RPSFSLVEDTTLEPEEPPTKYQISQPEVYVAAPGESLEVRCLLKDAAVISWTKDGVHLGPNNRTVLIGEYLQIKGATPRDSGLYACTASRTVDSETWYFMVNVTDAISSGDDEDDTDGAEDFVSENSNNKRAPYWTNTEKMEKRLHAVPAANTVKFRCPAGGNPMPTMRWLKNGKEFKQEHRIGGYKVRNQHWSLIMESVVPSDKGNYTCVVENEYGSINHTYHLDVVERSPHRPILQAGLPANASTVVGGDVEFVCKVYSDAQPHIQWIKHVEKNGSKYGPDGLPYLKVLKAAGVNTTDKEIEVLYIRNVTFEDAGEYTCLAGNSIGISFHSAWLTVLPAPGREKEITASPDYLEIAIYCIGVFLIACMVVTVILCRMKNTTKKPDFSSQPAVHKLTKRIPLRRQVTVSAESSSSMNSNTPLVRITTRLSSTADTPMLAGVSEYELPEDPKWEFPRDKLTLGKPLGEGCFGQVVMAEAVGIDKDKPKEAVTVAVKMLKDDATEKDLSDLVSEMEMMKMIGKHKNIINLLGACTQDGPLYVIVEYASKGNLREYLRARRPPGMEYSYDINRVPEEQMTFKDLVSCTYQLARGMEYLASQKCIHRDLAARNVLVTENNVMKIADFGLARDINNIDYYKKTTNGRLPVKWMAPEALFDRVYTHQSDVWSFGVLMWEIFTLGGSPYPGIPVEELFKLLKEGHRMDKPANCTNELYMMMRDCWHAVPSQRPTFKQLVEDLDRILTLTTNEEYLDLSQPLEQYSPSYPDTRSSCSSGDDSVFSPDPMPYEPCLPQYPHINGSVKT
Another data set deals with FGFR2-PHGDH fusion (Homo sapiens, UniProt O43175+P21802). In words: Immunoblot analysis of FGFR2-PHGDH fusion in CCLP-1-FP cells. The class given is cell-based. To be noted: 100 nM and 1 µM, 24h. In a few lines: (§1)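 Immunoblot for FGFR2 fusion protein after 24 h exposure to test compound. FGFR2-PHGDH fusion is ectopically expressed in CCLP-1 cells (CCLP-1-FP); FGFR2-OPTN is endogenous in ICC13–7 cells. Both fusions carry nearly the full FGFR2 coding sequence (extracellular, transmembrane and kinase domains) fused in-frame to dimerization-domain partners.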
FGFR2-PHGDH fusion, sequence (P21802 431-767 limits assumed, one chain of several): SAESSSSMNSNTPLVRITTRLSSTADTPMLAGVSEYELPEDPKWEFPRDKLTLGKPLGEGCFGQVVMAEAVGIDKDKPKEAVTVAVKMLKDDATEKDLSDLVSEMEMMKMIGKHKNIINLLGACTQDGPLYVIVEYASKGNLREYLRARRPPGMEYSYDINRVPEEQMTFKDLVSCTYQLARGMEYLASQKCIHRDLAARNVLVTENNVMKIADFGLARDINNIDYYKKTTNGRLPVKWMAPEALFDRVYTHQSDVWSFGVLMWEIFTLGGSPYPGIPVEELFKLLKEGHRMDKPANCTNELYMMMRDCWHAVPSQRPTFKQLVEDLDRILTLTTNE
On the technique in general: A western blot detects proteins with antibodies after separation by electrophoresis.

In a further data set the target is FGFR2-OPTN fusion (Homo sapiens, UniProt P21802+Q96CV9). In words: Immunoblot analysis of FGFR2-OPTN fusion in ICC13–7 cells. Type of data set: cell-based. To be noted: 100 nM and 1 µM, 24h. Put shortly:
as §1

In another data set the target is FGFR1 (Homo sapiens, UniProt P11362). In words: Immunoblot analysis of FGFR1 degradation in CCLP1 cells. The class given is cell-based.
FGFR1, sequence (P11362 22-822): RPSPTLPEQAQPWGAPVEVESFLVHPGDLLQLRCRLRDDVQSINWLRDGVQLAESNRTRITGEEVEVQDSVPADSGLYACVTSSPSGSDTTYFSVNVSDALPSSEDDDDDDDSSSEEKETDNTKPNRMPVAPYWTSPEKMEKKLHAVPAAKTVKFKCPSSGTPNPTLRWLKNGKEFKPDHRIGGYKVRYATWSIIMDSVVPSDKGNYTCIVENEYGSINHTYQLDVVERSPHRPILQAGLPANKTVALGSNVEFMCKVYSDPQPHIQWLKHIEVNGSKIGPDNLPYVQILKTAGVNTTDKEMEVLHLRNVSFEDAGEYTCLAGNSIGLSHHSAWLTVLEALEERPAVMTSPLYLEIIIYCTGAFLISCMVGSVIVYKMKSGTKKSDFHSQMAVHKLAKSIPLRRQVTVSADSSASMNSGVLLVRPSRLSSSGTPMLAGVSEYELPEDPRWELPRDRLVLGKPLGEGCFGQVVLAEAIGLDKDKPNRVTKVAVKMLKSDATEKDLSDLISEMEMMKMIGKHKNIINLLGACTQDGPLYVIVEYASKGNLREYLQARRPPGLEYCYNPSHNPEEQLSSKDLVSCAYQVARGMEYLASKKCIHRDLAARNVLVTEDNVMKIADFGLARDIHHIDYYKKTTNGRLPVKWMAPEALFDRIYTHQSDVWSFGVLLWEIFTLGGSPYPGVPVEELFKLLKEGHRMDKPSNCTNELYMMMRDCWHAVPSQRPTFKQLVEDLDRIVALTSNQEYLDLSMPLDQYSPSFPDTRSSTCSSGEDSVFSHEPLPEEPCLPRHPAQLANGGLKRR
The next data set deals with FGFR3 (Homo sapiens, UniProt P22607). In words: Immunoblot analysis of FGFR3 in JHH7 cells. The class given is cell-based. To be noted: 16h.
FGFR3, sequence (P22607 23-806): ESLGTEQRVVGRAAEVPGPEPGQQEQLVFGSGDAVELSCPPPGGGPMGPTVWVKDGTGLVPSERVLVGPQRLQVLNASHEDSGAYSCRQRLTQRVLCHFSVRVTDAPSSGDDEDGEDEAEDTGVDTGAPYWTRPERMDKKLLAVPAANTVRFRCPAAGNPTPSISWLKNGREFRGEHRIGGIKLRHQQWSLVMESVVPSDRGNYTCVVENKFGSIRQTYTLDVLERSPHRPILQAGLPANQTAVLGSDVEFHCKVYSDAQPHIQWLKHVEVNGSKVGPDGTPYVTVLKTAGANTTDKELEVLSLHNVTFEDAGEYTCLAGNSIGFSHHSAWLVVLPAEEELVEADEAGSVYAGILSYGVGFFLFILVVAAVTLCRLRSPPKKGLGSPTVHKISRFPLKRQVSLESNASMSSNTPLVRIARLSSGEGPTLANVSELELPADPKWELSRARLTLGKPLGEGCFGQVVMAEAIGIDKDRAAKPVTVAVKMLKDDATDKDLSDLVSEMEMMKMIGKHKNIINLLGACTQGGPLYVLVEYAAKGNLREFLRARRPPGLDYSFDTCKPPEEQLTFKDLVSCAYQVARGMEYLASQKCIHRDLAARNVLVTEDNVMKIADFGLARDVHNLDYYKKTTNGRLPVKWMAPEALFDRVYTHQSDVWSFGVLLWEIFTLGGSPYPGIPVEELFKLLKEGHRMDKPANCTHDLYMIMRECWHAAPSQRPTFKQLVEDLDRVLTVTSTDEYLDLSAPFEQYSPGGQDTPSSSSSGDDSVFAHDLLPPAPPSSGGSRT
A further data set has as its target FGFR4 (Homo sapiens, UniProt P22455). In words: Immunoblot analysis of FGFR4 in JHH7 cells. The class given is cell-based. To be noted: 16h.
A further data set relates to Kelly cells. In words: Quantitative mass spectrometry-based proteomics in Kelly cells. Type of data set: cell-based. The note with it: 5h treatment, 1 µM. In a few lines: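 Kelly cells, which express both FGFR1 and FGFR2, given test compound at 1 µM for 5h. Quantitative mass spectrometry-based proteomics gave relative abundance of proteins across the proteome.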
For another data set, the system named is all FGFR isoforms. In words: Biochemical inhibition of FGFR isoforms. The note with it: Table S1. In a few lines:
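FGFR isoform IC50s measured by Z'-LYTE kinase assay, run as an outsourced service.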

For the next data set, the system named is CCLP1 cells. In words: CellTiter-Glo anti-proliferation, CCLP1 cells. The class given is cell-based. To be noted: read-out: anti-proliferative IC50, FGFR1 overexpressing CCLP1 cells, 3d. In a few lines: (§2)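 Cell viability read by CellTiter-Glo after test compound exposure: 3d for CCLP-FP (CCLP-1 with ectopic FGFR2-PHGDH fusion) and CCLP1 (FGFR1 overexpression), 10d for ICC13–7 (endogenous FGFR2-OPTN fusion); anti-proliferative IC50 derived; mean ± SEM, n = 3.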
In general terms: ATP-based viability assays read luminescence as a measure of living cells.

Another data set relates to ICC13–7 cells. In words: CellTiter-Glo anti-proliferation, ICC13–7 cells. The class given is cell-based. To be noted: read-out: anti-proliferative IC50, FGFR2 fusion-positive ICC13–7 cells, 10d. Put shortly:
as §2

In a further data set the test system is CCLP-FP cells. In words: CellTiter-Glo anti-proliferation, CCLP-FP cells. Type of data set: cell-based. To be noted: read-out: anti-proliferative IC50, engineered FGFR2 fusion CCLP-FP cells, 3d. In a few lines: as §2
The test system of data set [3] is phosphorylation of FRS2 or ERK. In words: Immunoblot of downstream FGFR2 signaling. The class given is cell-based. The note with it: CCLP1-FP cells, 50 nM, 4 or 8 hours. Put shortly:
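CCLP1 cells ectopically expressing the FGFR2-PHGDH fusion were exposed to test compound at 50 nM for 4 or 8 hours. Lysates were immunoblotted for the fusion protein and for signaling markers.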

Data set [4] in a line: Pharmacokinetics study in mice. The class given is in vivo. Put shortly: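 Mice received a single dose of test compound by intravenous injection (1 mg/kg), intraperitoneal injection (3 mg/kg) or oral administration (10 mg/kg) for pharmacokinetic profiling.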
Another data set has as its target FGFR2-PHGDH (Homo sapiens, UniProt O43175+P21802). In words: In vivo pharmacodynamics, CCLP1-FGFR2-PHGDH xenograft model. Also noted: species or system mice. To be noted: 20 or 40 mg/kg, IP QD for 6d; tumors isolated 4h after last dose. In a few lines:
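Mice bearing CCLP1-FGFR2-PHGDH xenografts began dosing once tumours reached ~200 mm3. Test compound was given at 20 or 40 mg/kg IP once daily for 6 d to assess in vivo degradation and signaling.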

The mark [5] stands for this setting: read-out: FGFR2 IC50, BGJ398-VHL based degraders.

Structures are written as SMILES. pIC50: −log10 of the molar value. Read-outs that look alike come from different tables or passages of the source. A value given as a limit tells only on which side of the number the result lay.

FGFR2-PHGDH, sequence (P21802 458-767 limits assumed, one chain of several): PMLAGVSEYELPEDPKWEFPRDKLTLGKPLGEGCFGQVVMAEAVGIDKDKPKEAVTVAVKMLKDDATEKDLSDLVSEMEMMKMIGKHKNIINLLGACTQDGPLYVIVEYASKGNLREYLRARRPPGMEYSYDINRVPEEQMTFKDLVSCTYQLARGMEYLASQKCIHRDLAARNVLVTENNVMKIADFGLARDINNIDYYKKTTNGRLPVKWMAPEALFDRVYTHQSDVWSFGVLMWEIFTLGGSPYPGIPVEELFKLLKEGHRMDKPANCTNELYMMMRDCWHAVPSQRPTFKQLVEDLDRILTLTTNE
FGFR4, sequence (P22455 22-802): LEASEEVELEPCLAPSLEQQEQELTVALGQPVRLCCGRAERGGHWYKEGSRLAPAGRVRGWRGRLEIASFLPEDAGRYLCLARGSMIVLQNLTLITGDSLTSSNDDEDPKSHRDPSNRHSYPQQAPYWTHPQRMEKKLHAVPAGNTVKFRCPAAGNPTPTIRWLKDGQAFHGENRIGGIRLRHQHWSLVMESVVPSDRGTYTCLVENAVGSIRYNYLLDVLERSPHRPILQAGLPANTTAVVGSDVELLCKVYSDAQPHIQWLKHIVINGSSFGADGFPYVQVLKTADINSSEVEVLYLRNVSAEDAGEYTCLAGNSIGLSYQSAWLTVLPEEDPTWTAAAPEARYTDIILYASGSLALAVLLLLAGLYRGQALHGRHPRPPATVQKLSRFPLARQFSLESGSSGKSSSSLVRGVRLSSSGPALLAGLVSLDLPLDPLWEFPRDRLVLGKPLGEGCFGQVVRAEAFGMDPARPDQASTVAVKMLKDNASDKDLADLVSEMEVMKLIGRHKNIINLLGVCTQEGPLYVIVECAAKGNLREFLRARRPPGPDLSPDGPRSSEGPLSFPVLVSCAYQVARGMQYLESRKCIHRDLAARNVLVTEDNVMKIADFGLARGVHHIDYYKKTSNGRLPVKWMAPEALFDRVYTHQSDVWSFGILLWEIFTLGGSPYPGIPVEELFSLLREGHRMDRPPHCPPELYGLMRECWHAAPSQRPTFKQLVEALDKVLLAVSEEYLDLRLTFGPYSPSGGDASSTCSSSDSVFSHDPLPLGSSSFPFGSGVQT
FGFR2-OPTN fusion, sequence (P21802 431-767 limits assumed, one chain of several): as the sequence (P21802 431-767 limits assumed, one chain of several) above

`CCN1CCN(c2ccc(Nc3cc(N(C)C(=O)Nc4c(Cl)c(OC)cc(OC)c4Cl)ncn3)cc2)CC1` [BGJ398, reference compound]: the “Rescue of DGY-09-192 induced FGFR2 degradation by pretreatment” value on FGFR2 [1] (2h pretreatment then DGY-09-192 for 4h) was “rescued FGFR2 degradation”.

As to `COc1cc(OC)c(Cl)c(NC(=O)N(C)c2cc(Nc3ccc(N4CCN(CC(=O)NCCCCCOc5cccc6c5C(=O)N(C5CCC(=O)NC5=O)C6=O)CC4)cc3)ncn2)c1Cl` (stereo not drawn) [DGY-09-073], the pIC50 (as a rule, the negative decadic logarithm of the IC50, by convention in mol/L) at FGFR2 [2] (read-out: FGFR2 IC50, BGJ398-IMiDs based degraders) was 7.48.

On to `COc1cc(OC)c(Cl)c(NC(=O)N(C)c2cc(Nc3ccc(N4CCN(CC(=O)N[C@H](C(=O)N5C[C@H](O)C[C@H]5C(=O)N[C@@H](C)c5ccc(-c6scnc6C)cc5)C(C)(C)C)CC4)cc3)ncn2)c1Cl` [DGY-09-192], for which the pIC50 at FGFR2 [2] (setting [5]) is 7.47. Besides, the “Concentration at which hook effect is observed” value at FGFR2 [1] (6h dose titration) is reported as “above 5 µM”. The “Dmax of FGFR2 degradation” value at FGFR2 [1] (6h treatment) came out at 74%. In addition, the “Degradation of full length FGFR2 protein” value at FGFR2 [1] (24h treatment at 1 µM) is recorded as “most potent degradation”. Also, the “Time to significant FGFR2 degradation” value on FGFR2 [1] (time course) is recorded as at most 4 h. In addition, on FGFR2-PHGDH fusion, the “Degradation of FGFR2-PHGDH fusion protein” value is recorded as “dose-dependent degradation”. Moreover, on FGFR2-OPTN fusion, the “Degradation of FGFR2-OPTN fusion protein” value is on record as “dose-dependent degradation”. Also, on FGFR1 (16h), the “Dmax of FGFR1 degradation” value came out at 85%. In addition, on FGFR1 (read-out: DC50 of FGFR1 degradation, 16h), the DC50 – broadly, the concentration at which degradation of the target reaches its halfway point – came out at 4.35 nM. Moreover, at FGFR3, the “Effect on FGFR3 protein levels” value was “minimal effects”. For the same molecule, the “Effect on FGFR4 protein levels” value on FGFR4 is listed as “minimal effects”. The Proteome-wide degradation selectivity entry in the data set with Kelly cells is “high selectivity for FGFR1 and FGFR2 with PDE6D as an off-target”. Besides, the “Inhibition of FGFR isoforms” value in the data set with all FGFR isoforms is reported as “equally potent inhibitor for all FGFR isoforms”. Further, in the data set with CCLP1 cells, the pIC50 is 7.77. The pIC50 with ICC13–7 cells was 7.40. The negative logarithm of the IC50 (pIC50) in the data set with CCLP-FP cells is 8.10. Further, the “Suppression of downstream FGFR2 signaling (phosphorylation of FRS2 or ERK)” value in data set [3] was “durably suppressed”. In data set [4] (ip 3 mg/kg), the AUClast was 7.33 µM·h, the CL was determined as 6.84 mL/min/kg, the highest level (Cmax) was 1490 nM and the T1/2 is given as 4.25 h. For the same molecule, the Tmax (in general, the time at which the peak concentration occurs) in data set [4] (ip 3 mg/kg) was 1.33 h. Besides, in data set [4] (iv 1 mg/kg), the AUClast was found to be 2.94 µM·h, the CL is 5.58 mL/min/kg, the concentration peaked (Cmax) at 1600 nM and the T1/2 is recorded as 5.45 h. In addition, in [4] (iv 1 mg/kg), the Tmax was 0.08 h; the distribution volume (Vss) (in general, a proportionality between amount in the body and measured concentration, not a real space) came out at 1.41 L/kg. For the same molecule, in data set [4] (oral 10 mg/kg), the “oral bioavailability” value was “negligible”. In [4] (po 10 mg/kg), the AUClast is 0.07 µM·h; the CL is listed as 1550.77 mL/min/kg; the Cmax (in general, the peak of the concentration-time curve) was determined as 10 nM; the Fpo is on record as 0.2. Besides, in data set [4] (po 10 mg/kg), the T1/2 is reported as 5.10 h and the Tmax came to 1.67 h. In data set [4] (via IV and IP administration), the “clearance” value is “low clearance” and the “half-life (T1/2)” value is on record as 5 h. At FGFR2-PHGDH, the “FGFR2-PHGDH protein levels in tumor” value is given as “reduction”; the “phosphorylation of downstream markers FRS2 and ERK1/2 in tumor” value was “reduction”.

For `COc1cc(OC)c(Cl)c(NC(=O)N(C)c2cc(Nc3ccc(N4CCN(CC(=O)NCCCCCSC(C)(C)C(NC(C)=O)C(=O)N5CC(O)CC5C(=O)NC(C)c5ccc(-c6scnc6C)cc5)CC4)cc3)ncn2)c1Cl` (stereo not drawn) [DGY-11-122], the pIC50 at FGFR2 [2] (setting [5]) is 7.37.

Turning to `COc1cc(OC)c(Cl)c(NC(=O)N(C)c2cc(Nc3ccc(N4CCN(CC(=O)NCCCCCOc5cc(-c6scnc6C)ccc5[C@H](C)NC(=O)[C@@H]5C[C@@H](O)CN5C(=O)[C@@H](NC(C)=O)C(C)(C)C)CC4)cc3)ncn2)c1Cl` [DGY-11-123], at FGFR2 [2] (setting [5]), the pIC50 was 7.23.

For the molecule `COc1cc(OC)c(Cl)c(NC(=O)N(C)c2cc(Nc3ccc(N4CCN(CC(=O)NCCC(=O)N[C@H](C(=O)N5C[C@H](O)C[C@H]5C(=O)N[C@@H](C)c5ccc(-c6scnc6C)cc5)C(C)(C)C)CC4)cc3)ncn2)c1Cl` [NJH-05-043], the pIC50 on FGFR2 [2] (setting [5]) was 7.52.

As for `COc1cc(OC)c(Cl)c(NC(=O)N(C)c2cc(Nc3ccc(N4CCN(C(=O)NCCOCCC(=O)NC(C(=O)N5CC(O)CC5C(=O)NC(C)c5ccc(-c6scnc6C)cc5)C(C)(C)C)CC4)cc3)ncn2)c1Cl` (stereo not drawn) [NJH-05-044], the pIC50 on FGFR2 [2] (setting [5]) was 7.48.

With `COc1cc(OC)c(Cl)c(NC(=O)N(C)c2cc(Nc3ccc(N4CCN(CCCCCC(=O)N[C@H](C(=O)N5C[C@H](O)C[C@H]5C(=O)N[C@@H](C)c5ccc(-c6scnc6C)cc5)C(C)(C)C)CC4)cc3)ncn2)c1Cl` [NJH-05-123], the negative logarithm of the IC50 (pIC50) on FGFR2 [2] (setting [5]) was 7.80.

`COc1cc(OC)c(Cl)c(NC(=O)N(C)c2cc(Nc3ccc(N4CCN(CCCC(=O)N[C@H](C(=O)N5C[C@H](O)C[C@H]5C(=O)N[C@@H](C)c5ccc(-c6scnc6C)cc5)C(C)(C)C)CC4)cc3)ncn2)c1Cl` [NJH-05–132]: the pIC50 on FGFR2 [2] (setting [5]) was 8.00.

As for `COc1cc(OC)c(Cl)c(NC(=O)N(C)c2cc(Nc3ccc(N4CCN(CCC(=O)N[C@H](C(=O)N5C[C@H](O)C[C@H]5C(=O)N[C@@H](C)c5ccc(-c6scnc6C)cc5)C(C)(C)C)CC4)cc3)ncn2)c1Cl` [NJH-05–166], the pIC50 at FGFR2 [2] (setting [5]) is 7.52.
